# Test results: the RNAGym collection of RNA variant scans (doi:10.1126/science.aae0568)
# Fewer inactive variants are shown than the library holds.
# B1: tRNA (parent)
# chain: GUUCCGUUGGCGUAAUGGUAACGCGUCUCCCUCCUAAGGAGAAGACUGCGGGUUCGAGUCCCGUACGGAACG
# Variants of: B1
# Experiment: yeast fitness relative to wild type (ratio to wild type); higher = fitter; tRNA-Arg(CCU), competitive growth, 37 C, YPD
# Method in brief: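 Changes in genotype frequencies gave Darwinian fitness relative to wild type. Frequencies were read by 100-nucleotide paired-end sequencing of gene amplicons before and after pooled Saccharomyces cerevisiae strains, carrying tRNA-Arg(CCU) gene variants at the native locus, were competed in YPD at 37°C for 24 hours in six replicates. A genotype was kept only with ≥ 100 starting reads, and estimates < 0.5 were set to 0.5.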
row,Variant,yeast fitness
1,A14G U19A C27G G44A C46G C55G C66A,≤ 0.5
2,A14U G23A C29G C46A C55G G68A,≤ 0.5
3,A14G U19C A21U,0.503
4,A14U A42C G52A G56C,≤ 0.5
5,A14U C31G G38A C66U,≤ 0.5
6,A14U C30U C34U A45U,≤ 0.5
7,A14U C22U C30U C46U G52C,≤ 0.5
8,A14U U26A C33A G63A,≤ 0.5
9,A14U C24U U64C,≤ 0.5
10,A14G U28A,0.705
11,A14G C46U G50C C55U A57U C62G A70U,0.54
12,A14G U35A A42U C46G G56A A70C,0.569
13,A14G U47A G56A,0.724
14,A14U C30A C46U C62A,≤ 0.5
15,A14U G17A A45U G58C,≤ 0.5
16,A14G G18A U26A U32C,≤ 0.5
17,A14U U16A C33G,≤ 0.5
18,A14G G39A G44C C61A G63C,≤ 0.5
19,A14G G17C G39A A69C,≤ 0.5
20,A14G U16G C24G U26C U47G G50C C66A,≤ 0.5
21,A14G C34G C60G A70C,≤ 0.5
22,A14U G25C G39C U54G A65U,≤ 0.5
23,A14U C55A A65C,≤ 0.5
24,A14G C30U C46A G50A,≤ 0.5

row,Variant,yeast fitness
1,A14U G48A A70U,0.661
2,A14U A42G A43G C66G,≤ 0.5
3,A14G U32G,0.597
4,A14G G39C G51A,≤ 0.5
5,A14U C24G G41A G44A U53A A57G C66U,0.529
6,A14U A21G G39C A45G U53C,0.521
7,A14U C33G A37G A40C C49G G67C,≤ 0.5
8,A14U A37U C61A A65U,≤ 0.5
9,A14G G23A A36G C66U,≤ 0.5
10,A14G C34U G52A C66U A70U,≤ 0.5
11,A14U U28A G41C A42U G52A A70C,≤ 0.5
12,A14G U59A,0.894
13,A14U C22A U28A C30U U53A U54C,≤ 0.5
14,A14G C31G A37U A57C A69U,≤ 0.5
15,A14G G38C,0.787
16,A14G C34A C62G G68C,0.763
17,A14U A20C C22G C31G U47A,≤ 0.5
18,A14U G44C G51A A70U,0.596
19,A14U A45G U53C,≤ 0.5
20,A14U U16A A65U,0.626
21,A14G U16A C24G G51A,0.511
22,A14G U54C A70G,0.535
23,A14G G23C C29G G63C C66G,≤ 0.5
24,A14U U28A G51A,≤ 0.5

row,Variant,yeast fitness
1,A14G C29G C33U,0.55
2,A14U U19A G23A A43C A57G U64G,≤ 0.5
3,A14U C27G A37U,≤ 0.5
4,A14G C34G A43C C62A C66A,≤ 0.5
5,A14G U28A A45C U53A,≤ 0.5
6,A14G G18C C30U C34U C61G,≤ 0.5
7,A14G G41C,0.917
8,A14G U26C G48A,0.661
9,A14U C30A C66U,0.547
10,A14G U19C,0.919
11,A14U C34G C61G,≤ 0.5
12,A14U G48C,0.714
13,A14U C22G A42C C66U,≤ 0.5
14,A14U A40C A57C C61U,≤ 0.5
15,A14U A45G,0.67
16,A14G C30G A45G,0.585
17,A14G C29U G41A U54G C55U A69U,≤ 0.5
18,A14G G18C C29G U54C,≤ 0.5
19,A14U A21C G41A G67C,≤ 0.5
20,A14G G67U,0.776
21,A14G G48C G67C,≤ 0.5
22,A14G C30A C34G,0.508
23,A14G C29U G39A,0.574
24,A14U C29G U53C U54G,0.571

row,Variant,yeast fitness
1,A14G U19A C55U,≤ 0.5
2,A14G U53G G56A C61U,0.656
3,A14U G18C G39C C49G C61U,≤ 0.5
4,A14U A15U C34G A42C,0.537
5,A14G C31G A43U C46G A70U,≤ 0.5
6,A14U A21G A43U G58C,≤ 0.5
7,A14U C24G A36G C66U,≤ 0.5
8,A14U G18A C24A C34A,0.53
9,A14U C49G A57U,≤ 0.5
10,A14U U35C A37U,≤ 0.5
11,A14U C29U C55U A69G,≤ 0.5
12,A14U C27U A69G,≤ 0.5
13,A14G U19G C27G C34A A42U,≤ 0.5
14,A14U U35C C55A C60A,≤ 0.5
15,A14G U16G C24G U26C G50C A65U,≤ 0.5
16,A14U A21C A36C C49A G68C,≤ 0.5
17,A14U G56A,0.619
18,A14U U16G U19A G56A G67A,≤ 0.5
19,A14G G18A U26A G50A,≤ 0.5
20,A14U G25A C60G C66G,≤ 0.5
21,A14G U54C,0.633
22,A14G G25A C30A A57U,0.607
23,A14G U19A A20G A40U C61G,0.515
24,A14G C30A C34A A43C,≤ 0.5

row,Variant,yeast fitness
1,A14G U53C G67C,≤ 0.5
2,A14G C49G A69U,0.566
3,A14G G58C A70U,0.892
4,A14U A43G G63C,≤ 0.5
5,A14U U35C C55G C61G C66U,≤ 0.5
6,A14G G17A G44C A65U,≤ 0.5
7,A14U A43U U59A,≤ 0.5
8,A14U G41C C49U A65U,≤ 0.5
9,A14G G25C C29A G52A,≤ 0.5
10,A14G C30A C34A A43C A65C A70C,≤ 0.5
11,A14U C61G,≤ 0.5
12,A14U C30U C62G A65G G68C,≤ 0.5
13,A14U A15C A40G G56C G67C,≤ 0.5
14,A14U U26A C55G A65C,≤ 0.5
15,A14U G23C C55A,0.559
16,A14U G44C G51A G63A A70U,≤ 0.5
17,A14U A21G,0.584
18,A14U C31G G38A,0.657
19,A14G C29G C31U,0.6
20,A14U C46G G63A,0.53
21,A14U A20C C31G A69U,≤ 0.5
22,A14U C27G A36G G52C C61A,≤ 0.5
23,A14U A15G C31A C34G C61U,≤ 0.5
24,A14G U16A U47C,0.812

row,Variant,yeast fitness
1,A14G U54A A69U,≤ 0.5
2,A14G U19A C34U C66U,0.538
3,A14G G17A A57C,≤ 0.5
4,A14G G51A A57C,0.742
5,A14U A65G C66G,0.788
6,A14U G23U,0.59
7,A14G C46A,0.873
8,A14U U28A C33U,0.714
9,A14U C34G C61G A70C,≤ 0.5
10,A14U C30G,0.516
11,A14U A37U A40C A42G,≤ 0.5
12,A14G G52C,0.577
13,A14G C31A G44C C60G,≤ 0.5
14,A14G U16A C33A C49U C55U,≤ 0.5
15,A14G G44C G58A A65G,0.553
16,A14G C31A A43G,0.679
17,A14G C31U G68C,≤ 0.5
18,A14U A21G A45C U59C,≤ 0.5
19,A14U A15C C33A G39C,≤ 0.5
20,A14U A15G A21C G56A C62U A65U,0.554
21,A14U C30A G38A C55A A65C,≤ 0.5
22,A14U C22A A43G,≤ 0.5
23,A14U A57C C60G C61A,0.601
24,A14U G18C,0.583

row,Variant,yeast fitness
1,A14U C29U A37U C46U U59G,≤ 0.5
2,A14G G18C C31A,≤ 0.5
3,A14U G18C A70G,0.715
4,A14G C61U,0.934
5,A14U A20C C27U U35C G48A C62A,≤ 0.5
6,A14G U16A,0.886
7,A14U G17A C29G C34U U35A G38C C55G A69G A70C,0.511
8,A14U G25A A42G C66G,0.767
9,A14G G17C C22G,≤ 0.5
10,A14U C55A,0.575
11,A14U C55G,0.578
12,A14G C34G A43C C62U,≤ 0.5
13,A14U U32C A40C G67A,0.529
14,A14G G25A A36U G50A C62G,≤ 0.5
15,A14G G17C A36C G48A C49G G51A A70C,≤ 0.5
16,A14U A69U A70C,≤ 0.5
17,A14U U26C C31U G68A,≤ 0.5
18,A14U C31U C55U G68A,0.618
19,A14U C55A U59G A65C,0.561
20,A14U G25A C61U,0.649
21,A14U A21G G39C A45G G63C,≤ 0.5
22,A14U C49A A57G,0.542
23,A14U G23C C29G G51A G56U,≤ 0.5
